Screening data as filed in PubChem.
TAAR1 ag – human TAAR1 agonism; 0.99% of 360,000 active; CHO RD-HGA16 TAAR1, Fluo-8 calcium fluorescence; vehicle wells 0%, saturating PEA agonist 100%; Q96RJ0; activation, % at 3 µM;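 active means activation above the mean activation of all test compounds in the run plus 3 SD, cut at about 38% in these data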
Target sequence (Q96RJ0 whole entry, looked up): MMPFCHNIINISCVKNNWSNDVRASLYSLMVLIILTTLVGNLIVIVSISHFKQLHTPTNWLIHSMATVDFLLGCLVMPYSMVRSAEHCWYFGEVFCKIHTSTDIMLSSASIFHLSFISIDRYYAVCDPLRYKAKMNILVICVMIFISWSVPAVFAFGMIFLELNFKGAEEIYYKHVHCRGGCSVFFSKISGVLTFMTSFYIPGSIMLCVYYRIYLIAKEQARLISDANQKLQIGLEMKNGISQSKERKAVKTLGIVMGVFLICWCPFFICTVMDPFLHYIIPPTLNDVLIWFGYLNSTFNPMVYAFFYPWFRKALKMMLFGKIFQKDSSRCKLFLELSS
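Test system: RD-HGA16 (CHO) cells co-expressing Gα16 and hTAAR1 | Doses: Single dose, 3 µM | Schedule: 17-24 h seeding, 75 min 37 °C dye, 30 min RT | Evaluation: % activation from peak over basal fluorescence ratio, DMSO-to-PEA scaled | Technique: Kinetic Fluo-8 calcium fluorescence | Benchmarks: Low control DMSO, high control PEA (EC100)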
CHO parental Ca – counter-screen: ATP calcium response change in parental CHO cells; AID 463079; 0.63% of 330,000 active; inhibition, % at 5.6 µM; parental CHO-K1, ATP-induced calcium, Fluo-8 fluorescence;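 active means inhibition above that plate's mean sample inhibition plus 3 SD, cut at about 26% in these data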;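 further: 0% = ATP-challenged DMSO wells and 100% = DMSO wells without ATP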
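Test system: parental CHO cells; detection: calcium-sensitive Fluo-8 fluorescence; evaluation: percent inhibition of calcium signal; also added: ATP as calcium-mobilizing challenge; repeats: one well per compound; control set: ATP-challenged DMSO wells low, unchallenged DMSO wells high; compound: single nominal dose of 5.6 µM per compound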
GPR7 antag – blocks human GPR7 receptor signaling. P48145. GPR7-expressing cells, fluorescence antagonist assay. inhibition, % at 4.4 µM. 1.1% of 290,000 active. AID 1861; in the data active means inhibition above about 16%, passing the limit was not always enough;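 further: cells stimulated with the agonist NPW; 0% = agonist with vehicle and 100% = vehicle without agonist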
OX1R antag-1 – human HCRTR1 antagonism; O43613; CHO/OX1R cells, Fluo-8 calcium fluorescence, orexin A; inhibition, % at 5 µM; 0.43% of 330,000 active; AID 434989;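 active means inhibition above its plate's threshold, mean inhibition of all tested compounds on the plate plus 3 SD, cut at about 37% in these data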;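 further: 0% = orexin A challenge wells and 100% = SB-334867-A antagonist wells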
TAAR1 antag – human TAAR1 antagonism; Q96RJ0; CHO RD-HGA16 TAAR1, Fluo-8 calcium fluorescence, antagonist; inhibition, % at 3 µM; 1.5% of 360,000 active; AID 624466;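 active means inhibition above a per-plate cutoff, the mean inhibition of test compounds on that plate plus 3 SD, cut at about 49% in these data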;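 further: 0% = DMSO plus EC80 beta-PEA response and 100% = DMSO alone without agonist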
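Test system: hTAAR1-expressing CHO RD-HGA16 cells, Gα16-coupled; Probe or stimulus: EC80 β-phenethylamine stimulus; Compound dosing: single nominal final test compound concentration of 3 µM; Timing: 140 s kinetic read after compound, 140 s after agonist; Signal: Fluo-8 calcium-sensitive fluorescence; Measure: % inhibition of agonist calcium response; Controls: DMSO and EC80 PEA controls.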
OX1R antag-2 – blocks the human orexin 1 receptor | O43613 | OX1R-expressing cells, FRET antagonist read-out | inhibition, % at 6.6 µM | 1.8% of 330,000 active | AID 485270; in the data active means inhibition mostly above about 38%, no sharp cut-off; inactive means mostly below about 40%;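 further: 0% = agonist challenge alone and 100% = reference antagonist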
OX1R HTRF confirm – confirmation of human orexin 1 receptor antagonists, HTRF format | shares compounds with OX1R antag-2 | OX1R-expressing cells, HTRF antagonist assay | inhibition, % at 6.6 µM | 49% of 1,800 active | AID 492964; in the data active means inhibition above about 55%;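 further: CHO cells expressing OX1R stimulated with orexin A at about EC80; 0% = agonist challenge alone and 100% = reference antagonist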
CHO-K1 HTRF – counter-screen for OX1R antagonists: effect in parental CHO-K1 cells. HTRF counterscreen. inhibition, % at 6.6 µM. 48% of 1,800 active. shares compounds with OX1R antag-2; in the data active means inhibition above about 17%;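 further: 0% = agonist challenge with vehicle and 100% = vehicle alone without agonist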
* hit, by the source's call. This is a sample that favours compounds with a hit; in the whole collection about 4.5% have one here.

Results for CC(=O)c1nnn(-c2ccc([N+](=O)[O-])cc2C)c1C ?
TAAR1 ag: 3; CHO parental Ca: -16; GPR7 antag: 7; OX1R antag-1: -16; TAAR1 antag: 2; OX1R antag-2: 162*; OX1R HTRF confirm: 27; CHO-K1 HTRF: 40*

Results for CCCN1CCC(=NNc2ccc(S(N)(=O)=O)cc2[N+](=O)[O-])CC1 ?
TAAR1 ag: 2; CHO parental Ca: -5; GPR7 antag: -17; OX1R antag-1: 0; TAAR1 antag: -6; OX1R antag-2: 85*; OX1R HTRF confirm: 38; CHO-K1 HTRF: 56*

What do the screens show for `O=C(N=Nc1c(O)[nH]c2ccccc12)c1ccco1`?
TAAR1 ag: 9; CHO parental Ca: -1; GPR7 antag: -7; OX1R antag-1: -10; TAAR1 antag: 0; OX1R antag-2: 113*; OX1R HTRF confirm: 99*; CHO-K1 HTRF: 55*

How did Cc1ccc2ncc(NC(=O)c3ccc(F)cc3)c(=O)n2c1 do in these assays?
TAAR1 ag: 18; CHO parental Ca: -1; GPR7 antag: -2; OX1R antag-1: -19; TAAR1 antag: -7; OX1R antag-2: 91*; OX1R HTRF confirm: 29; CHO-K1 HTRF: 33*

Results for CCN(C(=O)CN1C(=O)c2ccc([N+](=O)[O-])cc2C1=O)C1CCS(=O)(=O)C1 (stereo not drawn) ?
TAAR1 ag: 2; CHO parental Ca: 6; OX1R antag-1: -5; TAAR1 antag: 5; OX1R antag-2: 90*; OX1R HTRF confirm: 64*; CHO-K1 HTRF: 74*

Results for O=C(c1ccncc1)N1CCN(C(=O)c2ccco2)CC1 ?
TAAR1 ag: 4; CHO parental Ca: -28; GPR7 antag: -17; OX1R antag-1: -17; TAAR1 antag: -13; OX1R antag-2: 22

What do the screens show for `COC(=O)N1C[C@H](OC)[C@H]2C[C@@H]1c1ccccc1O2`?
TAAR1 ag: 2; TAAR1 antag: -8

What do the screens show for `O=C(Nc1cccnc1)c1cc2c(s1)-c1ccccc1OC2`?
TAAR1 ag: 6; CHO parental Ca: 37; GPR7 antag: 15; OX1R antag-1: 31; TAAR1 antag: 11; OX1R antag-2: 15

Results for O=C(NCCN1CCOCC1)c1ccc([N+](=O)[O-])cc1[N+](=O)[O-] ?
TAAR1 ag: 7; CHO parental Ca: -10; GPR7 antag: 0; OX1R antag-1: -13; TAAR1 antag: 11; OX1R antag-2: 179*; OX1R HTRF confirm: 73*; CHO-K1 HTRF: 81*

Results for c1ccc2c(c1)OCc1nccn1-2 ?
TAAR1 ag: 0; TAAR1 antag: 15

What do the screens show for `c1ccc2c(-c3cc(NCc4ccncc4)n4nccc4n3)cccc2c1`?
TAAR1 ag: 1; TAAR1 antag: -1

How did CCOC(=O)[C@H]1[C@H]2COc3ccc(OC)cc3[C@@H]2N2C(=O)c3cc(F)c(F)cc3NC(=O)[C@@]12C do in these assays?
TAAR1 ag: 6; CHO parental Ca: -29; OX1R antag-1: -29; TAAR1 antag: 9; OX1R antag-2: 19

How did CCCn1c(SCC(=O)NCc2ccc(OC)cc2)n[nH]c1=O do in these assays?
TAAR1 ag: 2; CHO parental Ca: -15; GPR7 antag: -6; OX1R antag-1: -20; TAAR1 antag: -13; OX1R antag-2: 22

How did COc1ccc(/C=C/c2ccc3ccccc3[n+]2C)cc1OC do in these assays?
CHO parental Ca: 5; GPR7 antag: -5; OX1R antag-1: -5; OX1R antag-2: 78*; OX1R HTRF confirm: 70*; CHO-K1 HTRF: 86*

What do the screens show for `COc1ccccc1C(=O)Nc1sc2c(c1C(N)=O)CCCC2`?
TAAR1 ag: 2; CHO parental Ca: -4; GPR7 antag: -2; OX1R antag-1: -4; TAAR1 antag: 1; OX1R antag-2: 79*; OX1R HTRF confirm: 69*; CHO-K1 HTRF: 5
